SMILES strings stand for the structures. Converted amounts (≈) assume the structure as drawn.

One assay relates to CCRF-CEM. Briefly: Concentration required to inhibit growth of CCRF-CEM cells in culture for 72 hr to 50% of control growth. In kind it is functional, cell-based. Particulars: Homo sapiens.
A short description of assay [1]: Antitumor activity in vivo against the 6C3HED lymphosarcoma dosed for 10 days at 150 mg/kg. In kind it is functional. Particulars: Mus musculus, 192 h, in the assay text read “dosed for 8 days” for “dosed for 10 days”. An outline of the steps: (§1)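 Tumor fragments (about 1–2 mm) implanted sc via trochar into a subaxillary site of syngeneic mice (C3H, C57BL/6, Balb/C or DBA/2) or Holtz rats. Groups were 7–10 randomized animals. Compound was suspended in 2.5% Emulphor in 0.9% saline and given orally by gavage or ip, usually from the day after implantation. Tumor volume versus untreated controls was measured one day after the final dose and reported as % inhibition. Scoring bands: +++ 95–100%, ++ 80–94%.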

The nature of assay [2]: Antitumor activity in vivo against the 6C3HED lymphosarcoma dosed for 8 days at 150 mg/kg. Particulars: Mus musculus, 192 h.
The test system of assay [3] is Rattus norvegicus. Briefly: Hypoglycemic activity expressed as (Maximum reduction in blood glucose in mg/dL relative to predosing glucose level)/(time in hours at which maximum reduction occurred). Type of assay: functional. An outline of the steps: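 Fed male Sprague-Dawley rats (175–200 g), four per compound, received a single oral gavage dose of 200 mg/kg suspended in 5% acacia. Tail blood was sampled before dosing and at 1, 2, 3 and 5 h, and glucose was measured by glucose oxidase/peroxidase colorimetry. Each rat served as its own control. Value = maximum fall from predose glucose (mg/dL) divided by the hour at which that maximum occurred.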

A short description of assay [4]: Antitumor activity in vivo against the 6C3HED lymphosarcoma, dosed for 8 days at 300 mg/kg. To be noted: Mus musculus, 192 h.
For a further assay, the system named is P1534J. Nature of the assay: Antitumor activity in vivo expressed as percent of inhibition in P1534J-lymphatic leukemia cell line. In kind it is functional, Mus musculus.
Assay [5] concerns Rattus norvegicus. Nature of the assay: Antitumor activity in vivo expressed as percent of inhibition in Yoshida-sarcoma (rat) cell line. In kind it is functional. An outline of the steps:
as §1

A further assay concerns Colon 26. Briefly: Antitumor activity in vivo expressed as percent of inhibition in C-26-colon carcinoma cell line. Type of assay: functional, Mus musculus. The method, boiled down:
as §1

In the next assay the test system is L1210. Nature of the assay: Antitumor activity in vivo and the activity was determined as percent increase in life span determined against L1210V-lymphocytic leukemia tumor cell lines. Type of assay: functional, Mus musculus. The method, boiled down: (§2)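 The ascites tumor inoculum of 1 × 10^6 cells was given ip to DBA/2 mice, and treatment started the next day. Compound was suspended in 2.5% Emulphor in 0.9% saline. Groups had 7–10 animals. %ILS = (MDD treated − MDD control)/MDD control × 100. Deaths before the control median day of death were counted as toxic. Values are optimal from at least two experiments.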

The test system of the next assay is CA-755. Briefly: Antitumor activity in vivo expressed as percent of inhibition in CA-755-mammary adenocarcinoma tumor cell line. Type of assay: functional, Mus musculus. An outline of the steps: as §1
A further assay relates to C3H. Briefly: Antitumor activity in vivo expressed as percent of inhibition in C3H-mammary adenocarcinoma cell line. In kind it is functional, Mus musculus. An outline of the steps: as §1
Another assay concerns P388. Briefly: Antitumor activity in vivo and the activity was determined as percent increase in life span determined against P388-lymphocytic leukemia tumor cell lines. In kind it is functional, Mus musculus. The method, boiled down: as §2
The subject of another assay is 6C3HED. Nature of the assay: Antitumor activity in vivo expressed as percent of inhibition in 6C3HED-lymphosarcoma tumor cell line. In kind it is functional, Mus musculus. An outline of the steps: as §1
The test system of assay [6] is Lewis lung carcinoma cell line. Nature of the assay: Antitumor activity in vivo expressed as percent of inhibition in Lewis-lung carcinoma cell line. In kind it is functional, Mus musculus. The method, boiled down:
as §1

Another assay relates to B16. Briefly: Antitumor activity in vivo expressed as percent of inhibition in B-16-melanoma […] cell line. Type of assay: functional, Mus musculus. The method, boiled down:
as §1

A further assay concerns M-5 (Mus musculus). Nature of the assay: Antitumor activity in vivo expressed as percent of inhibition in M-5-ovarian carcinoma cell line.
For the next assay, the system named is X5563. Nature of the assay: Antitumor activity in vivo expressed as percent of inhibition in X5563-plasma cell myeloma cell line. In kind it is functional, Mus musculus. The method, boiled down: as §1
Assay [7] can be described thus: Antitumor activity in vivo against the 6C3HED lymphosarcoma dosed for 10 days at 1600 mg/kg (intraperitoneal dosing for 8 days). Type of assay: functional. Particulars: Mus musculus, ip. The method, boiled down: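 Solid tumor fragments of about 1–2 mm were implanted sc by trochar into the subaxillary site of syngeneic mice. Treatment began the day after implantation. Compound was suspended in 2.5% Emulphor in 0.9% saline and given ip. Groups had 7–10 randomized animals. Percent inhibition of growth was scored from tumor volume versus controls one day after the final dose.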

The nature of assay [8]: Antitumor activity in vivo against the 6C3HED lymphosarcoma dosed for 8 days at 100 mg/kg. To be noted: Mus musculus, 192 h.

In the assay on CCRF-CEM, `Cc1ccccc1S(=O)(=O)NC(=O)Nc1ccc(C(F)(F)F)cc1` had an IC50 of 13.7 µg/mL (≈ 38.2 µM). Further, testing at 150 mg/kg in [1] gave an inhibition in vivo of 67%.
In the assay on CCRF-CEM, `Cc1cccc(S(=O)(=O)NC(=O)Nc2ccc(Cl)cc2)c1` yielded an IC50 of 4.3 µg/mL (≈ 13.2 µM). The compound also came in with an inhibition in vivo at 150 mg/kg in [2] of 100%.
As for `O=C(Nc1ccc(Cl)cc1)NS(=O)(=O)c1ccc(F)cc1`, in the assay on CCRF-CEM, inhibition was half-maximal at 6.3 µg/mL (≈ 19.2 µM) (IC50). The inhibition in vivo at 150 mg/kg in assay [1] amounted to 79%.
`O=C(Nc1ccc(Cl)cc1)NS(=O)(=O)c1ccccc1` gave a half-maximal inhibitory concentration (IC50) in the assay on CCRF-CEM of 3.8 µg/mL (≈ 12.2 µM). Moreover, testing at 150 mg/kg in assay [2] gave an inhibition in vivo of 100%.
`Cc1ccc(S(=O)(=O)NC(=O)Sc2ccc(Cl)cc2)cc1`: the IC50 in the assay on CCRF-CEM amounted to 0.9 µg/mL (≈ 2.63 µM). The compound further came in with an inhibition in vivo at 150 mg/kg in assay [1] of 33%.
For `O=C(Nc1ccc(C(F)(F)F)cc1)NS(=O)(=O)c1cccc(C(F)(F)F)c1`, the concentration for half-maximal inhibition (IC50) with CCRF-CEM worked out at 15.6 µg/mL (≈ 37.8 µM). Moreover, 150 mg/kg produced 39% inhibition in vivo in [1].
The like results for `O=C(Nc1ccc(Cl)c(Cl)c1)NS(=O)(=O)c1ccc(Cl)cc1` were, in that order, 9.9 µg/mL (≈ 26.1 µM) and 85%.
`O=C(Nc1ccc(Cl)cc1)NS(=O)(=O)c1ccc2ccccc2c1` gave an IC50 in the assay with CCRF-CEM of 11.2 µg/mL (≈ 31 µM). Besides, the Ratio in the assay on Rattus norvegicus [3] was determined as 0. This compound registered an inhibition in vivo at 300 mg/kg in assay [4] of 100%.
With `Cc1ccc(S(=O)(=O)NC(=O)Nc2ccc(I)cc2)cc1`, the half-inhibitory concentration (IC50) in the assay on CCRF-CEM is 19.6 µg/mL (≈ 47.1 µM). The inhibition in vivo at 150 mg/kg in [1] was 76%.
The compound `O=C(Nc1ccc(C(F)(F)F)cc1)NS(=O)(=O)c1ccccc1` came in with a half-maximal inhibitory concentration (IC50) in the assay with CCRF-CEM of 6 µg/mL (≈ 17.4 µM). Moreover, testing at 150 mg/kg in [1] gave an inhibition in vivo of 81%.
On to `O=C(Nc1ccc(Cl)cc1)NS(=O)(=O)c1ccc(Cl)c(Cl)c1`, for which it took 14.2 µg/mL (≈ 37.4 µM) to reach half-maximal inhibition with CCRF-CEM (IC50). The same compound came in with an inhibition in vivo at 150 mg/kg in [2] of 100%.
`Cc1ccc(S(=O)(=O)NC(=O)Nc2ccc(Cl)cc2)cc1` [LY-181984] gave a half-inhibitory concentration (IC50) with CCRF-CEM of 8.9 µg/mL (≈ 27.4 µM). Moreover, the Inhibition with P1534J was 100%; with Rattus norvegicus [5], 79%; with Colon 26, 94%; in the assay with CA-755 it was 100%; in the assay with C3H, 94%; with 6C3HED it was 100%. The Inhibition in assay [6] is under 60%; in the assay with B16, 79%; in the assay on M-5 (Mus musculus), 100%; in the assay on X5563, 94%. The Increase in life-span in the assay on L1210 and with P388 was under 50% throughout. In addition, the inhibition in vivo at 300 mg/kg in assay [4] amounted to 100%.
In turn, `O=C(NC(=O)c1c(F)cccc1F)Nc1ccc(Cl)cc1` [DIFLUBENZURON] returned a half-maximal inhibitory concentration (IC50) in the assay with CCRF-CEM of over 20 µg/mL. This compound also gave an inhibition in vivo at 300 mg/kg in [4] of 6%. The compound also gave an inhibition in vivo at 1600 mg/kg in assay [7] of 33%.
The compound `O=C(Nc1ccc(Br)cc1)NS(=O)(=O)c1ccccc1` displayed an IC50 with CCRF-CEM of 7.1 µg/mL (≈ 20 µM). This compound gave an inhibition in vivo at 150 mg/kg in assay [1] of 82%.
With `O=C(Nc1ccc(Cl)cc1)NS(=O)(=O)c1ccc(Cl)cc1`, in the assay with CCRF-CEM, the IC50 amounted to 19.3 µg/mL (≈ 55.9 µM). In assay [8], this compound came in with an inhibition in vivo at 100 mg/kg of 100%.
`COC(=O)c1ccc(S(=O)(=O)NC(=O)Nc2ccc(C(F)(F)F)cc2)cc1` registered an IC50 in the assay with CCRF-CEM of 2.6 µg/mL (≈ 6.46 µM). 150 mg/kg produced 0% inhibition in vivo in [1].
The like results for `O=C(Nc1ccc(C(F)(F)F)cc1)NS(=O)(=O)c1ccc(Cl)c(Cl)c1` were, in that order, 15.5 µg/mL (≈ 37.5 µM) and 85%.
Regarding `Cc1ccc(S(=O)(=O)NC(=O)Nc2ccc(Br)cc2)cc1`, the concentration for half-maximal inhibition (IC50) with CCRF-CEM was found to be 8.2 µg/mL (≈ 22.2 µM). This compound also registered an inhibition in vivo at 150 mg/kg in [2] of 100%.
As to `O=C(Nc1ccc(Br)cc1)NS(=O)(=O)c1ccc(Br)cc1`, in the assay on CCRF-CEM, the half-maximal inhibitory concentration (IC50) was found to be 14.1 µg/mL (≈ 32.5 µM). This compound showed an inhibition in vivo at 150 mg/kg in [2] of 100%.

For the origin of these results see ChEMBL document CHEMBL1124898, “Novel agents effective against solid tumors: the diarylsulfonylureas. Synthesis, activities, and analysis of quantitative structure-activity relationships” (J Med Chem, 1990).
